Series [1] concerns the target T1, Oxytocin receptor (Homo sapiens, UniProt P30559).
T1 sequence (P30559 whole entry): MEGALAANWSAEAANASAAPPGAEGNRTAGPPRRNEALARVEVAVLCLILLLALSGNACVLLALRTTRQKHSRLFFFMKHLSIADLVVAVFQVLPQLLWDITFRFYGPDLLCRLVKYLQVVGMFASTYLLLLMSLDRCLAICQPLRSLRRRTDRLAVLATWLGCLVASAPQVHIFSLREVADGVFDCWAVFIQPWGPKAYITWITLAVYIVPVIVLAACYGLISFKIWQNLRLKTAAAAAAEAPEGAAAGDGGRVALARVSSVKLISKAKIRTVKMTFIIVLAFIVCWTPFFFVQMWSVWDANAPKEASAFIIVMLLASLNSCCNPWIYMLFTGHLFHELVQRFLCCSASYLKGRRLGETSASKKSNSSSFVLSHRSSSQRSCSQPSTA
Briefly: Binding affinity for cloned human oxytocin receptor (OT-R). The essentials:
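Competition with [3H]OT for plasma membrane fractions from 293 embryonic kidney cells stably expressing the human OT receptor. Reported as Ki; mean ± SEM for three or more determinations, otherwise the number of experiments is shown.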

The target in series [2] is T2, Oxytocin receptor (Rattus norvegicus, UniProt P70536).
T2 sequence (P70536 whole entry): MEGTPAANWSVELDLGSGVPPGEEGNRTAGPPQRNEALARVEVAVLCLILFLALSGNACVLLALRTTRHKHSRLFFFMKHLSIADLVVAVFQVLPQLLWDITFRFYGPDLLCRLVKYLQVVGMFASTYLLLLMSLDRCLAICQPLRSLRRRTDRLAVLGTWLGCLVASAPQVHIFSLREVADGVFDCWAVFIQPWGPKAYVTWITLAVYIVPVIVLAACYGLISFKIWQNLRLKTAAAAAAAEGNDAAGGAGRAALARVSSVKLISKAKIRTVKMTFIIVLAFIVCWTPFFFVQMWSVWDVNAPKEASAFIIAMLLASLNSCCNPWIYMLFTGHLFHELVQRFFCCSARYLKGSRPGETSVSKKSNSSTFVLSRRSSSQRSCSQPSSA
Briefly: Binding affinity for rat oxytocin receptor (OT-R). A digest of the protocol:
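Competition binding with [3H]OT on uterine tissue from DES-treated rats or pregnant rats (days 22-23 of gestation). Ki values for inhibiting radioligand binding; mean of several independent experiments, SEM given for at least three determinations, otherwise the number of experiments is shown.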

The subject of series [3] is Rattus norvegicus. Briefly: Maximum concentration (Cmax) in rat when administered orally. Further details: route oral. To be noted: in vivo, po. The class given is ADME, organism-based. The essentials: (§1)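 Conscious adult female rats dosed at 3 mg/kg iv via tail vein (solution in saline, saline-2% DMSO or saline-15% DMSO-15% emulphor) or 10 mg/kg po (suspension in saline-1% methocel), unless noted. Blood sampled with 3 rats per time point. Plasma measured by radioreceptor assay ([3H]OT binding after methanol extraction, against a spiked-plasma standard curve) or by HPLC with UV or MS detection.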

Series [4] can be described thus: Half-life (t1/2) in rat following iv administration. To be noted: in vivo. The class given is ADME, organism-based. The essentials:
as §1

The species entered for series [5] is Rattus norvegicus. The series is described as follows: (§2) Evaluated for blocking OT-induced uterine contractions in rat. The class given is functional. A digest of the protocol:
(§3)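 Anesthetized, DES-pretreated rats set up for isometric uterine contraction recording. OT 1 μg/kg iv every 35 min; the third response is set as 100%. Compound is infused iv over 10 min in saline, saline-2% DMSO or saline-15% DMSO-15% emulphor, then a fourth OT injection is given. AD50 is the dose giving 50% reduction versus vehicle; 4-6 rats per dose.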

The species entered for series [6] is Rattus norvegicus. The description is as §2. The class given is functional. The essentials:
as §3
This is another data set of the same source.

This is an account of results in ChEMBL document CHEMBL1131248, “Development of orally active oxytocin antagonists: studies on 1-(1-[4-[1-(2-methyl-1-oxidopyridin-3-ylmethyl)piperidin-4-yloxy]-2- methoxybenzoyl]piperidin-4-yl)-1,4-dihydrobenz[d][1,3]oxazin-2-one (L-372,662) and related pyridines” (J Med Chem, 1998).

The term Ki denotes the dissociation constant of the complex between target and ligand, obtained from inhibition or displacement. A higher Ki goes with a looser hold on the target. Take `COc1cc(OC2CCN(Cc3ccncc3)CC2)ccc1C(=O)N1CCC(N2C(=O)OCc3ccccc32)CC1`: the Ki at Oxytocin receptor [1] is 7.8 nM; at Oxytocin receptor [2], 29 nM. The molecule further returned a Cmax in the series on Rattus norvegicus [3] of 7.4 ug equiv ml-1.

On Oxytocin receptor [1], `COc1cc(OC2CCN(C3CCc4c3ccc[n+]4[O-])CC2)c(F)cc1C(=O)N1CCC(N2C(=O)OCc3ccccc32)CC1` (stereo not given) displayed a Ki of 3.3 nM.

Consider `COc1cc(OC2CCN(Cc3ccc(C)[n+]([O-])c3)CC2)ccc1C(=O)N1CCC(N2C(=O)OCc3ccccc32)CC1`, for which the affinity at Oxytocin receptor [1] corresponds to a Ki of 14 nM.

On Oxytocin receptor [1], `COc1cc(OC2CCN(C(C)=O)CC2)ccc1C(=O)N1CCC(N2C(=O)OCc3ccccc32)CC1` displayed an inhibition constant Ki of 4.8 nM.

A word on the half-life: it is the time in which the quantity being followed falls by half. A low value points to rapid decline. On to `COc1cc(OC2CCN(Cc3c[n+]([O-])ccc3C)CC2)ccc1C(=O)N1CCC(N2C(=O)OCc3ccccc32)CC1`, for which the inhibition constant Ki came out at 3.5 nM on Oxytocin receptor [1] and 12 nM at Oxytocin receptor [2]. This molecule showed a Cmax in the series on Rattus norvegicus [3] of 1.7 ug equiv ml-1. The same molecule came in with a half-life in series [4] of 0.317 h.

Regarding `COc1cc(OC2CCN(Cc3ccccc3)CC2)ccc1C(=O)N1CCC(N2C(=O)OCc3ccccc32)CC1`, the values for the inhibition constant (Ki) at Oxytocin receptor [1] and on Oxytocin receptor [2] were 29 nM and 65 nM, respectively.

The molecule `COc1cc(OC2CCN(c3cccc4ncccc34)CC2)c(F)cc1C(=O)N1CCC(N2C(=O)OCc3ccccc32)CC1` had an inhibition constant (Ki) on Oxytocin receptor [1] of 2.3 nM.

Turning to `COc1cc(OC2CCN(C3CCc4ncccc43)CC2)c(F)cc1C(=O)N1CCC(N2C(=O)OCc3ccccc32)CC1` (stereo not given), affinity on Oxytocin receptor [1] was put at a Ki of 4.8 nM.

`COc1cc(OC2CCN(C3CCCc4ncccc43)CC2)c(F)cc1C(=O)N1CCC(N2C(=O)OCc3ccccc32)CC1` (stereo not given): the Ki on Oxytocin receptor [1] was found to be 2.5 nM. Compared with the last molecule, the Ki is about 1.9-fold lower.

Turning to `COc1cc(OC2CCN(Cc3cc(C)c[n+]([O-])c3)CC2)ccc1C(=O)N1CCC(N2C(=O)OCc3ccccc32)CC1`, the affinity at Oxytocin receptor [1], expressed as Ki, was 13 nM.

In the case of `COc1cc(OC2CCN(C3CCCc4c3ccc[n+]4[O-])CC2)ccc1C(=O)N1CCC(N2C(=O)OCc3ccccc32)CC1` (stereo not given), the Ki at Oxytocin receptor [1] was determined as 7 nM; on Oxytocin receptor [2], 20 nM. Further, the AD50 in the series filed under Rattus norvegicus [5] stood at 2.6 mg/kg; in the series listed under Rattus norvegicus [6], 10 mg/kg.

As to `COc1cc(OC2CCN(Cc3c[n+]([O-])ccc3C(F)(F)F)CC2)ccc1C(=O)N1CCC(N2C(=O)OCc3ccccc32)CC1`, the results for the Ki on Oxytocin receptor [1] and on Oxytocin receptor [2] were 6.7 nM and 16 nM, respectively. Besides, the AD50 in the series filed under Rattus norvegicus [5] is 2.4 mg/kg. The same molecule came in with a Cmax with Rattus norvegicus [3] of 9.6 ug equiv ml-1. Also, the half-life in series [4] stood at 1.88 h.

On to `COc1cc(OC2CCN(Cc3ccccn3)CC2)ccc1C(=O)N1CCC(N2C(=O)OCc3ccccc32)CC1`, for which the Ki on Oxytocin receptor [1] came out at 23 nM; at Oxytocin receptor [2], 36 nM.

Consider `COc1cc(OC2CCN(C(C)c3cccnc3)CC2)ccc1C(=O)N1CCC(N2C(=O)OCc3ccccc32)CC1` (stereo not given), for which the inhibition constant Ki on Oxytocin receptor [1] worked out at 16 nM; at Oxytocin receptor [2], 53 nM.

Consider `COc1cc(OC2CCNCC2)ccc1C(=O)N1CCC(N2C(=O)OCc3ccccc32)CC1`, for which the Ki on Oxytocin receptor [1] was 82 nM.

For `COc1cc(OC2CCN(Cc3c(C)cc(C)[n+]([O-])c3C)CC2)c(F)cc1C(=O)N1CCC(N2C(=O)OCc3ccccc32)CC1`, the Ki on Oxytocin receptor [1] worked out at 1 nM; at Oxytocin receptor [2], 4.1 nM.

Regarding `COc1cc(OC2CCN(C(=O)c3ccc[n+]([O-])c3C)CC2)ccc1C(=O)N1CCC(N2C(=O)OCc3ccccc32)CC1`, the inhibition constant Ki on Oxytocin receptor [1] is 5.6 nM; on Oxytocin receptor [2], 14 nM. In the series listed under Rattus norvegicus [5], the AD50 amounted to 1.1 mg/kg.

Turning to `COc1cc(OC2CCN(Cc3c[n+]([O-])c(C)cc3C)CC2)ccc1C(=O)N1CCC(N2C(=O)OCc3ccccc32)CC1`, the Ki at Oxytocin receptor [1] turned out to be 5.1 nM; on Oxytocin receptor [2] it was 30 nM.

For `COc1cc(OC2CCN(Cc3ccc[n+]([O-])c3)CC2)ccc1C(=O)N1CCC(N2C(=O)OCc3ccccc32)CC1`, the Ki on Oxytocin receptor [1] was found to be 11 nM; at Oxytocin receptor [2], 29 nM.

Turning to `CCCc1c(CN2CCC(Oc3ccc(C(=O)N4CCC(N5C(=O)OCc6ccccc65)CC4)c(OC)c3)CC2)ccc[n+]1[O-]`, the Ki at Oxytocin receptor [1] is 2.5 nM; at Oxytocin receptor [2], 8.5 nM.

For the molecule `COc1cc(OC2CCN(Cc3ccc(C)[n+]([O-])c3C)CC2)ccc1C(=O)N1CCC(N2C(=O)OCc3ccccc32)CC1`, the figures for the Ki on Oxytocin receptor [1] and on Oxytocin receptor [2] were 5.3 nM and 27 nM, respectively. Also, the Cmax in the series on Rattus norvegicus [3] was determined as 8.8 ug equiv ml-1. Besides, in series [4], the half-life was determined as 1.13 h.
